What was measured:
[1] = target: T1, Poly [ADP-ribose] polymerase 1 (Homo sapiens, UniProt P09874); assay: Inhibition of PARP1 by scintillation counting
[2] = target: T1, Poly [ADP-ribose] polymerase 1; assay: Inhibition of PARP1 in human C41 cells after 30 mins by cell-based assay
[3] = Clearance in CD1 mouse at 3.0 mg/kg, iv; type: ADME, organism-based; design: dose 3 mg/kg, route intravenous; settings: in vivo
Outline: (§1)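 Male CD-1 mice (26-30 g) were dosed iv via the tail vein or po by gavage. Blood was taken by cardiac puncture after CO₂ asphyxiation at set times. Plasma proteins were precipitated with acidified methanol. Samples were quantified by LC-ESI-MS against external standards from spiked control plasma.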

[4] = Volume of distribution in CD1 mouse at 3.0 mg/kg, iv; type: ADME, organism-based; design: dose 3 mg/kg, route intravenous; settings: in vivo; outline: as §1
[5] = Half life in CD1 mouse at 3.0 mg/kg, iv; type: ADME, organism-based; design: dose 3 mg/kg, route intravenous; settings: in vivo; outline: as §1
[6] = AUC in CD1 mouse at 3.0 mg/kg, iv; type: ADME, organism-based; design: dose 3 mg/kg, route intravenous; settings: plasma; outline: as §1
[7] = Oral bioavailability in CD1 mouse at 10 mg/kg; type: ADME, organism-based; settings: in vivo; outline: as §1
[8] = Cmax in CD1 mouse at 10 mg/kg, po; type: ADME, organism-based; design: dose 10 mg/kg, route oral; settings: in vivo; outline: as §1
[9] = AUC in CD1 mouse at 10 mg/kg, po; type: ADME, organism-based; design: dose 10 mg/kg, route oral; settings: plasma; outline: as §1
[10] = test system: B16-F10; assay: Antitumor activity against mouse B16F10 cells implanted in C57BL/6 mouse at 60 mg/kg, po BID for 5 days measured on day 12 in presence of DNA alkylating agent temozolomide; type: functional; settings: read-out: TGI
Outline: (§2)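 B16F10 syngeneic model: cells in Matrigel (1:1) were injected sc into the flank at 6 × 10⁴ cells per mouse. Recipients were female C57BL/6 mice, 6-8 weeks old, 18-20 g. Temozolomide was given po q.d. at 50 mg/kg/day for 5 consecutive days. Over the same period the PARP inhibitor was given po b.i.d. Read-out was relative tumor growth inhibition on the stated day.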

[11] = test system: B16-F10; assay: Antitumor activity against mouse B16F10 cells implanted in C57BL/6 mouse at 60 mg/kg, po BID for 5 days measured on day 19 in presence of DNA alkylating agent temozolomide; type: functional; settings: read-out: TGI; outline: as §2
[12] = test system: B16-F10; assay: Antitumor activity against mouse B16F10 cells implanted in C57BL/6 mouse at 30 mg/kg, po BID for 5 days measured on day 12 in presence of DNA alkylating agent temozolomide; type: functional; settings: read-out: TGI; outline: as §2
[13] = test system: B16-F10; assay: Antitumor activity against mouse B16F10 cells implanted in C57BL/6 mouse at 30 mg/kg, po BID for 5 days measured on day 19 in presence of DNA alkylating agent temozolomide; type: functional; settings: read-out: TGI; outline: as §2
[14] = test system: B16-F10; assay: Antitumor activity against mouse B16F10 cells implanted in C57BL/6 mouse at 10 mg/kg, po BID for 5 days measured on day 12 in presence of DNA alkylating agent temozolomide; type: functional; settings: read-out: TGI; outline: as §2
[15] = test system: B16-F10; assay: Antitumor activity against mouse B16F10 cells implanted in C57BL/6 mouse at 10 mg/kg, po BID for 5 days measured on day 19 in presence of DNA alkylating agent temozolomide; type: functional; settings: read-out: TGI; outline: as §2
[16] = test system: B16-F10; assay: Antitumor activity against mouse B16F10 cells implanted in C57BL/6 mouse at 30 mg/kg, po BID for 5 days measured on day 16 in presence of DNA alkylating agent temozolomide; type: functional; settings: B16-F10, read-out: TGI; outline: as §2
[17] = test system: B16-F10; assay: Antitumor activity against mouse B16F10 cells implanted in C57BL/6 mouse at 10 mg/kg, po BID for 5 days measured on day 16 in presence of DNA alkylating agent temozolomide; type: functional; settings: B16-F10, read-out: TGI; outline: as §2
[18] = test system: B16-F10; assay: Antitumor activity against mouse B16F10 cells implanted in C57BL/6 mouse at 3 mg/kg, po BID for 5 days measured on day 16 in presence of DNA alkylating agent temozolomide; type: functional; settings: read-out: TGI
[19] = test system: B16-F10; assay: Antitumor activity against mouse B16F10 cells implanted in C57BL/6 mouse at 3 mg/kg, po BID for 5 days measured on day 19 in presence of DNA alkylating agent temozolomide; type: functional; settings: read-out: TGI
[20] = test system: B16-F10; assay: Antitumor activity against mouse B16F10 cells implanted in C57BL/6 mouse at 50 mg/kg, po QD for 5 days measured on day 12; type: functional; settings: read-out: TGI
[21] = test system: B16-F10; assay: Antitumor activity against mouse B16F10 cells implanted in C57BL/6 mouse at 50 mg/kg, po QD for 5 days measured on day 16; type: functional; settings: read-out: TGI

T1 sequence (P09874 whole entry): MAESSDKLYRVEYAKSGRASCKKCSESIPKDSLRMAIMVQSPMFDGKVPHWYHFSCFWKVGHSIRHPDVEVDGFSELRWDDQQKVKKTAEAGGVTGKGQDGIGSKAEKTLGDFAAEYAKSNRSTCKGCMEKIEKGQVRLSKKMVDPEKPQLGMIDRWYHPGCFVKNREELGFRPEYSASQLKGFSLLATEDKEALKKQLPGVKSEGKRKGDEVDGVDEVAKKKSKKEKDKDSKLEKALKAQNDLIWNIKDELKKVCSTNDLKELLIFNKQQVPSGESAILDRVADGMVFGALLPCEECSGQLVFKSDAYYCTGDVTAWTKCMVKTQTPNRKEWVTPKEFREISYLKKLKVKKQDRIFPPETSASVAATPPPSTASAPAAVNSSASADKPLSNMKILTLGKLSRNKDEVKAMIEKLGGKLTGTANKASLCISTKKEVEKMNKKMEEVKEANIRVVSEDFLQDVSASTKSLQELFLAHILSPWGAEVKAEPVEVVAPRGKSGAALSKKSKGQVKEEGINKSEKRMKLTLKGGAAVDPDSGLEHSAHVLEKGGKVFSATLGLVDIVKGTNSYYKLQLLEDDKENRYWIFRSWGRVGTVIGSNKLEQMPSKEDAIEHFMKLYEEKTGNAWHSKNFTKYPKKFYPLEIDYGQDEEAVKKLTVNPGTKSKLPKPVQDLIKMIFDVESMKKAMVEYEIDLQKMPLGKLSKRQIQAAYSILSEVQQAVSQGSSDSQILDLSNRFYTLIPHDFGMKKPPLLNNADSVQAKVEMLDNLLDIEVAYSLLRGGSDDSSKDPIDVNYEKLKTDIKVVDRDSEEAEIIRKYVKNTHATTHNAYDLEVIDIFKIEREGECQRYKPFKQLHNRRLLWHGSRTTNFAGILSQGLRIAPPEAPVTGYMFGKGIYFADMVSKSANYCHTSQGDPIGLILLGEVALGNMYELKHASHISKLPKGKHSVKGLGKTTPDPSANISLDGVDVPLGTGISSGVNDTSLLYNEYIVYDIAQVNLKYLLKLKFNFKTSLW

Structure (SMILES): NC(=O)c1cccc2[nH]c(-c3ccc(-c4ncc[nH]4)cc3)nc12
- Ki [1]: 2.2 nM
- EC50 [2]: 2.2 nM
- clearance [3]: 533 mL/min/kg
- Vd [4]: 26 L/kg
- half-life [5]: 33.6 min
- AUC [6]: 0.31 µM·h
- bioavailability [7]: 0%

Structure (SMILES): NC(=O)c1cccc2[nH]c(-c3ccc(-c4cnco4)cc3)nc12
- Ki [1]: 0.76 nM
- EC50 [2]: 0.99 nM
- clearance [3]: 300 mL/min/kg
- Vd [4]: 26 L/kg
- half-life [5]: 58.2 min
- AUC [6]: 0.54 µM·h
- Cmax [8]: 70 nM
- AUC [9]: 0.11 µM·h
- bioavailability [7]: 6%

Structure (SMILES): NC(=O)c1cccc2[nH]c(-c3ccc(-c4nnn[nH]4)cc3)nc12
- Ki [1]: 20 nM

Structure (SMILES): NC(=O)c1cccc2[nH]c(-c3ccc(-c4ccno4)cc3)nc12
- Ki [1]: 10 nM
- EC50 [2]: > 1000 nM

Structure (SMILES): NC(=O)c1cccc2[nH]c(-c3ccc(-c4nnco4)cc3)nc12
- Ki [1]: 1 nM
- EC50 [2]: 3.7 nM
- clearance [3]: 55 mL/min/kg
- Vd [4]: 1.7 L/kg
- half-life [5]: 21.6 min
- AUC [6]: 3 µM·h
- Cmax [8]: 2700 nM
- AUC [9]: 4 µM·h
- bioavailability [7]: 41%
- inhibition in vivo at 60 mg/kg [10]: 67%
- inhibition in vivo at 60 mg/kg [11]: 81%
- inhibition in vivo at 30 mg/kg [12]: 59%
- inhibition in vivo at 30 mg/kg [13]: 72%
- inhibition in vivo at 10 mg/kg [14]: 57%
- inhibition in vivo at 10 mg/kg [15]: 53%

Structure (SMILES): NC(=O)c1cccc2[nH]c(-c3ccc(-c4cn5ccc(C(F)(F)F)cc5n4)cc3)nc12
- Ki [1]: 6.8 nM
- EC50 [2]: 20 nM

Structure (SMILES): NC(=O)c1cccc2[nH]c(-c3ccc(-c4nc(=S)o[nH]4)cc3)nc12
- Ki [1]: 3.8 nM
- EC50 [2]: 328 nM

Structure (SMILES): NC(=O)c1cccc2[nH]c(-c3ccc(-c4cccnc4)cc3)nc12
- clearance [3]: 147 mL/min/kg
- Vd [4]: 7.3 L/kg
- half-life [5]: 34.8 min
- AUC [6]: 1.1 µM·h
- Cmax [8]: 2200 nM
- AUC [9]: 2.7 µM·h
- bioavailability [7]: 73%

Structure (SMILES): NC(=O)c1cccc2[nH]c(-c3ccc(-c4csc(N)n4)cc3)nc12
- Ki [1]: 2.2 nM
- EC50 [2]: 26 nM

Structure (SMILES): NC(=O)c1cccc2[nH]c(-c3ccc(-c4cscn4)cc3)nc12
- Ki [1]: 1.7 nM
- EC50 [2]: 3.7 nM

Structure (SMILES): NC(=O)c1cccc2[nH]c(-c3ccc(-c4cnc[nH]4)cc3)nc12
- Ki [1]: 1.2 nM
- EC50 [2]: 3.7 nM

Structure (SMILES): NC(=O)c1cccc2[nH]c(-c3ccc(-c4ccccn4)cc3)nc12
- clearance [3]: 123 mL/min/kg
- Vd [4]: 6.6 L/kg
- half-life [5]: 37.2 min
- AUC [6]: 1.3 µM·h
- Cmax [8]: 1800 nM
- AUC [9]: 6.1 µM·h
- bioavailability [7]: 141%
- inhibition in vivo at 30 mg/kg [13]: 70%
- inhibition in vivo at 10 mg/kg [15]: 32%
- inhibition in vivo at 30 mg/kg [16]: 72%
- inhibition in vivo at 10 mg/kg [17]: 83%
- inhibition in vivo at 3 mg/kg [18]: 66%
- inhibition in vivo at 3 mg/kg [19]: 23%

Structure (SMILES): NC(=O)c1cccc2[nH]c(-c3ccc(-c4n[nH]c(=O)o4)cc3)nc12
- Ki [1]: 1.6 nM
- EC50 [2]: 64 nM

Structure (SMILES): NC(=O)c1cccc2[nH]c(-c3ccc(-c4ccncc4)cc3)nc12
- clearance [3]: 167 mL/min/kg
- Vd [4]: 5.9 L/kg
- half-life [5]: 24 min
- AUC [6]: 0.94 µM·h
- Cmax [8]: 760 nM
- AUC [9]: 1.4 µM·h
- bioavailability [7]: 44%

Structure (SMILES): NC(=O)c1cccc2[nH]c(-c3ccc(-c4ccccc4)cc3)nc12
- Ki [1]: 2 nM
- EC50 [2]: 71 nM

Structure (SMILES): NC(=O)c1cccc2[nH]c(-c3ccc(-c4cn5ccccc5n4)cc3)nc12
- Ki [1]: 2.9 nM
- EC50 [2]: 20 nM

Structure (SMILES): NC(=O)c1cccc2[nH]c(-c3ccc(-c4nc(=O)o[nH]4)cc3)nc12
- Ki [1]: 16 nM

Structure (SMILES): Cn1ccc(-c2ccc(-c3nc4c(C(N)=O)cccc4[nH]3)cc2)n1
- Ki [1]: 4.5 nM
- EC50 [2]: 20 nM

Structure (SMILES): Cc1noc(-c2ccc(-c3nc4c(C(N)=O)cccc4[nH]3)cc2)n1
- Ki [1]: 4 nM
- EC50 [2]: 9.1 nM

Structure (SMILES): NC(=O)c1cccc2[nH]c(-c3ccc(-c4nsc(=O)[nH]4)cc3)nc12
- Ki [1]: 5.2 nM
- EC50 [2]: 461 nM

Structure (SMILES): Cc1nc(-c2ccc(-c3nc4c(C(N)=O)cccc4[nH]3)cc2)co1
- Ki [1]: 2.4 nM
- EC50 [2]: 18 nM

Structure (SMILES): Cn1nnc2c(C(N)=O)ncn2c1=O [TEMOZOLOMIDE]
- inhibition in vivo at 50 mg/kg [20]: 43%
- inhibition in vivo at 50 mg/kg [21]: 56%
